# EBI2 block – EBI2 receptor antagonists, beta-arrestin recruitment, primary screen, cell-based, luminescence, 7a,25-OHC stimulation, uHTS; G-protein coupled receptor 183 (Homo sapiens), P32249; 7a,25-OHC stimulated; inhibition, % at 5 µM; 0.81% of 360,000 active; AID 651636, 2012; in the data active = inhibition above about 38%;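 note: enzyme fragment complementation signal reports receptor beta-arrestin coupling in cells; 0% = agonist plus DMSO wells and 100% = wells without agonist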
# CXCR6 inh – CXCR6 receptor inhibitors, primary screen, cell-based, beta-arrestin, luminescence, CHO-K1 PathHunter, 1536-well; C-X-C chemokine receptor type 6 (Homo sapiens), O00574; 0.36% of 360,000 active; AID 602244, 2012; inhibition, % at 20 µM; in the data active = inhibition above about 34%, passing the limit was not always enough;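 note: antagonist mode with CXCL16 agonist at 10 nM final; 0% = 10 nM CXCL16 with DMSO and 100% = unstimulated wells without agonist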
# CCR6 antag – CCR6 receptor antagonists, primary screen, cell-based, CHO-K1, luminescence, beta-arrestin, uHTS | CHO-K1 CCR6 PathHunter beta-arrestin, CCL20-stimulated | C-C chemokine receptor type 6 (Homo sapiens), P51684 | 0.49% of 340,000 active | AID 493098, 2011 | inhibition, % at 20 µM;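 active = compounds whose inhibition of the agonist-driven luminescence signal at 20 µM reaches about 50%, limit read from the data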;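 note: cells stimulated with CCL20 at 14 nM final; plate controls were DMSO with CCL20 for no effect and DMSO without agonist for full effect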
# Target sequence (P51684 whole entry, looked up): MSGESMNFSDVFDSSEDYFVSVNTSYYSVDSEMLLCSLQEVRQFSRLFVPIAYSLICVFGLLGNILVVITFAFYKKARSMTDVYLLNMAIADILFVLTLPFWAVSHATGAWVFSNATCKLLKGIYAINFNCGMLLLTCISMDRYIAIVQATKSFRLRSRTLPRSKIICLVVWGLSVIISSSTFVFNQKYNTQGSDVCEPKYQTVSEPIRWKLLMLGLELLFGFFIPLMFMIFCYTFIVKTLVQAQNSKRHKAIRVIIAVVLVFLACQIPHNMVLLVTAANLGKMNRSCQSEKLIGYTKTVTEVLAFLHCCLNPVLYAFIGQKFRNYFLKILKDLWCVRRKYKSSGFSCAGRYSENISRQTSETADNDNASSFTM
# APJ agonist – agonists of human apelin receptor APJ, primary screen, CHO-K1 cells, PathHunter beta-arrestin, luminescence | 0% DMSO wells, 100% apelin | P35414 | 0.11% of 330,000 active | activation, % at 20 µM;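 active = activation more than six SD over the plate average, tested at 20 µM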;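 note: 0% = DMSO alone and 100% = apelin-13 at 10 nM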
#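 Assay system: CHO-K1 cells stably expressing ProLink-tagged human APJ and arrestin–beta-gal acceptor. Compound dosing: 20 µM single point, 1% DMSO. Times: 16-18 h seeding, 90 min dark compound exposure, 60 min detection. Detection: beta-gal luminescence. Evaluation: APJ–arrestin association signal. Controls: negative DMSO alone, positive Apelin-13 at 10 nM.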
# APJ antag – antagonists of human apelin receptor APJ, primary screen, CHO-K1 cells, beta-arrestin complementation, luminescence. 0.32% of 330,000 active. P35414. inhibition, % at 20 µM;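 active = inhibition above about 40% at 20 µM, limit read from the data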;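 note: cells challenged with 10 nM apelin-13 agonist together with compound; plate controls were apelin-13 plus DMSO wells for no effect and DMSO wells lacking apelin-13 for full effect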
# m5-HT2A agonist – mouse Htr2a agonists via beta-arrestin recruitment, primary screen, cell-based, luminescence. 5-hydroxytryptamine receptor 2A (Mus musculus), P35363. CHO-K1 mHTR2A beta-arrestin complementation; percent of 30 µM serotonin response. activation, % at 7.6 µM. 0.66% of 360,000 active. AID 624169, 2012;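 active = activation above a run cutoff, the mean activation of all tested compounds plus 3 SD, cut at about 14% in these data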;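 note: 0% = plate median of compound wells and 100% = 30 µM serotonin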
# MOR ag counter – OPRM1 agonists via beta-arrestin recruitment, confirmation, counter-screen for mouse HTR2A agonist project, cell-based, luminescence, single concentration. shares compounds with m5-HT2A agonist. U2OS OPRM1 beta-arrestin PathHunter; DMSO 0%, DAMGO 9.3 µM 100%. activation, % at 9.3 µM. 5.3% of 2,300 active;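 active = mean activation above the mean of DMSO-only wells plus 3 SD, cut at about 0.5% in these data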
# m5-HT2A ag conf – mouse HTR2A agonists, beta-arrestin recruitment, confirmation, cell-based, luminescence, CHO-K1 PathHunter, triplicate; activation, % at 7.6 µM; DMSO 0%, 30 µM serotonin 100%; 19% of 2,300 active; shares compounds with m5-HT2A agonist;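 active = mean activation across triplicates above the hit threshold derived in the original primary screen, cut at about 15% in these data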
# Starred values were filed as active, the others as inactive; · = not tested or not shown. A selection: hits, their analogues and other compounds. The true share with any hit is near 2.1%.
SMILES,EBI2 block,CXCR6 inh,CCR6 antag,APJ agonist,APJ antag,m5-HT2A agonist,MOR ag counter,m5-HT2A ag conf
CN(C(=O)c1cccc(NC(=O)c2ccccc2)c1)C1CCCCC1,-14.7,2.0,-3.0,0.1,-13.3,-5.9,·,·
O=C1NC(Cc2ccccc2)c2nc3cc(Cl)ccc3c(=O)n2-c2cc(Cl)ccc21 (configuration not stated),·,·,·,-2.8,1.2,·,·,·
CN(C)c1ccc(C(=O)c2ccccc2C(=O)O)c(O)c1,-4.5,-4.9,2.2,-5.2,-1.3,17.0*,-0.6,-2.1
O=C(Nc1ccc(Cl)cc1)Nc1nnc(SCc2ccc(Cl)cc2)s1,-7.9,-11.0,4.1,-4.3,-8.6,-2.3,·,·
Cc1cc(CNC(=O)c2cccc(OC3CCN(S(=O)(=O)N(C)C)CC3)c2)on1,2.7,-3.6,13.4,-0.8,-38.3,15.3*,-0.3,-0.1
Cc1ccc2c(c1)C(c1ccccc1)N(C(=O)c1ccc(Br)o1)CC(=O)N2 (configuration not stated),-6.6,-3.8,19.4,3.0,-0.1,19.2*,-0.5,-3.1
O=C/C(=C\Nc1ccc(Cl)cn1)c1nc2cc(Cl)ccc2o1,3.8,-3.3,-11.7,-4.9,14.9,-1.9,·,·
O=C(COC(=O)/C=C/c1ccc(C(F)(F)F)cc1)NCC1CCCCC1,-0.2,-1.4,5.0,-6.1,12.7,25.2*,-0.6,-4.7
O=C(NCCCN=C1NS(=O)(=O)c2ccccc21)c1ccccc1Cl,-7.2,4.8,9.5,1.0,-12.9,0.7,·,·
COc1ccc(C(=O)Nc2ccc(OC)c([N+](=O)[O-])c2)cc1Br,-0.5,8.2,9.3,-1.8,10.2,24.2*,-0.5,13.8
CCCCCCn1c(=O)n2n(c1=O)[C@@H]1CN(S(=O)(=O)c3ccc(C)cc3)C[C@]1(O)[C@@H](OC(=O)NCc1ccco1)C2,-2.9,-4.1,·,·,·,2.9,·,·
CCc1c(C)nn(C(=O)/C(C#N)=C\N(C)C)c1C,-0.7,4.4,0.8,0.5,0.1,42.4*,-0.1,1.8
Cc1ccc(C(=O)c2cc([N+](=O)[O-])ccc2N2CCOCC2)c(C)c1,10.3,13.1,0.3,-8.6,-9.5,14.7*,-0.5,-3.3
COc1ccc(OC)c(S(=O)(=O)N(C)CC(=O)N2CCCCC2)c1,-2.5,-3.1,-6.0,1.9,-18.1,15.7*,-0.6,-2.0
O=C(NC(c1ccc(F)cc1)c1cnccn1)C1CCN(CCOc2ccc(Cl)cc2Cl)CC1 (configuration not stated),15.6,8.5,·,·,·,-8.8,·,·
CCOC(=O)N1CCC(N2C(=O)c3ccccc3C2Nc2cccnc2)CC1 (configuration not stated),-1.1,-2.8,1.4,-4.5,4.5,19.2*,-0.5,-1.4
COc1cccc2sc(Nc3nnc(-c4ccc(F)cc4)o3)nc12,-5.9,-7.0,-4.8,-2.6,0.6,-0.7,·,·
CCS(=O)(=O)c1ccc(-c2csc(-c3ccccc3)n2)c(Cl)c1Cl,21.8,5.2,7.8,0.2,-6.8,16.4*,-0.1,1.7
CCC(=O)Nc1ccc2c(c1)nc(CN1CCN(C(C)=O)CC1)n2C,-0.6,0.9,9.2,0.4,-7.0,-3.5,·,·
O=C1Nc2ccc(Br)cc2/C1=C/C1CC=CCC1 (configuration not stated),7.2,5.1,4.1,-0.2,20.5,5.5,·,·
Cc1cc(NC(=O)COC(=O)C2CCN(S(=O)(=O)c3cccc(Cl)c3Cl)CC2)no1,5.7,-3.3,-9.1,-1.6,14.5,23.7*,-0.6,-3.6
CCc1cc2c(nc1CC)CCN(CC/C(C)=N/O[C@@H](C)c1cc(-c3c(C)cc(C)cc3C)no1)C2,·,·,·,3.7,-34.5,·,·,·
